“Also recorded” adds a separate entry of the source.
Key:
LasB = LasB (Pseudomonas aeruginosa, UniProt P14756); assay: LasB fluorescence assay based on a LasB-cleavable FRET peptide substrate; assay type: biochemical; conditions: for improvement in potency: relative to fragment hits 3 and 4; for less potent than 8a and 8b in the in vitro LasB assay: relative to 8a and 8b
[1] = system: P. aeruginosa strain PA14; assay: swarming assay on swarm agar plates; assay type: cell-based, Pseudomonas aeruginosa; conditions: for effect on swarming: 25 μM, 16 h at 30 °C, versus DMSO-treated control; for swarming inhibition: data not shown
How it was run: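 Test compound was added to the swarm agar at 25 μM, and P. aeruginosa PA14 was grown on these plates for 16 h at 30 °C. Swarm morphology was compared visually with plates containing DMSO as the vehicle control.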

[2] = stability studies in bacterial culture medium; assay type: physicochemical; conditions: 48 h period
secreted LasB = secreted LasB (Pseudomonas aeruginosa, UniProt Q02RJ6); assay: bacterial P. aeruginosa elastase assays; assay type: cell-based
Sequence of secreted LasB (Q02RJ6 198-498): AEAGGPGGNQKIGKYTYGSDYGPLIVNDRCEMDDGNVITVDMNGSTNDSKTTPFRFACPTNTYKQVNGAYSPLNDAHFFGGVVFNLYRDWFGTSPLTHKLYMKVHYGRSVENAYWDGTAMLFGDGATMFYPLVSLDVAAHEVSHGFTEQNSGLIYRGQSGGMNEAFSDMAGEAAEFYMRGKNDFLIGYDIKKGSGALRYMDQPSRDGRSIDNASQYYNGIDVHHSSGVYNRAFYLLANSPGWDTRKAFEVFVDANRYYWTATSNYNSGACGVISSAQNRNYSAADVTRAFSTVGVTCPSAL

Sequence of LasB (P14756 198-498): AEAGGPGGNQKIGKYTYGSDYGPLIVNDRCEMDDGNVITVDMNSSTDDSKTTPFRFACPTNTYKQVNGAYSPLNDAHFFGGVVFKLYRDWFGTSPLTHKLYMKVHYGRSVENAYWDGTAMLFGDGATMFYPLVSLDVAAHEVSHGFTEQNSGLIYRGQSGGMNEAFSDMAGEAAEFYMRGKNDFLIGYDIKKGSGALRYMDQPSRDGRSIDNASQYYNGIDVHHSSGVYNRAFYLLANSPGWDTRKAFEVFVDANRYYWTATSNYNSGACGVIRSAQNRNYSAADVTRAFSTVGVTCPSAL

Row | Compound | improvement in potency (LasB) | effect on swarming [1] | stability in bacterial culture medium [2] | less potent than 8a and 8b in the in vitro LasB assay (LasB) | antagonism in bacterial P. aeruginosa elastase assays (secreted LasB inhibition) (secreted LasB) | swarming inhibition [1]
1 | Cc1c(O)c(=S)ccn1Cc1ccc(-c2ccc(F)c(F)c2)cc1 [Compound 8a] | ~ 30 fold | almost completely abolished swarming | no detectable S-oxidation or decomposition | – | – | –
2 | O=C(Cc1cccc(F)c1)NO [Compound 2] | – | – | hydrolytic instability | ~ 5 fold | no secreted LasB inhibition; also recorded: no antagonism | no swarming inhibition
3 | O=C(Cc1ccccc1)NO [Compound 1] | – | – | hydrolytic instability | ~ 5 fold | no secreted LasB inhibition; also recorded: no antagonism | no swarming inhibition
4 | Cc1c(O)c(=S)ccn1Cc1ccc(-c2ccccc2)cc1 [Compound 8b] | ~ 30 fold | almost completely abolished swarming | no detectable S-oxidation or decomposition | – | – | –

— publication PMC3501683 (ACS medicinal chemistry letters, 2012)
